SIAE primary: blocks human sialic acid acetylesterase; actives 0.69% (n = 370,000); Q9HAT2; SIAE FP-Rh probe binding, fluorescence polarization; inhibition, % at 9.66 µM; AID 1053197;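 active means inhibition above a cutoff: mean of compounds within the control limits plus 3 SD of those, cut at about 17% in these data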;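 further: 0% = plate median of compound wells and 100% = probe without SIAE protein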
mABHD4 FP: inhibitors of mouse ABHD4; Q8VD66; purified mABHD4, FP-Rh probe fluorescence polarization; inhibition, % at 8.92 µM; actives 0.54% (n = 370,000); AID 720543;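 active means inhibition exceeding the mean over every tested compound plus 3 SD, cut at about 30% in these data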;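 further: 0% = plate median of compound wells and 100% = S159A mutant with DMSO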
Target sequence (Q8VD66 whole entry, looked up): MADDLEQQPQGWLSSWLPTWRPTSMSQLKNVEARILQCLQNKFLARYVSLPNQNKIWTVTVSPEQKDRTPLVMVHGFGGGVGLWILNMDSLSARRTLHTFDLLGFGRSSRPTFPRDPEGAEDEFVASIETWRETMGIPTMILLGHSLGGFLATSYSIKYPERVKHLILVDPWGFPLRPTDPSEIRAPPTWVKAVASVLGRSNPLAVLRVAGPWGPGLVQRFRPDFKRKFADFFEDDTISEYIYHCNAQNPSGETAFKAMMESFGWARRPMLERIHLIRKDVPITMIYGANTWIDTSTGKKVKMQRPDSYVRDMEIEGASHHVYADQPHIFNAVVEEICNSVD
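Assay system: mABHD4 protein; medium: HEPES pH 7.0, NaCl, Pluronic buffer; dosing: 8.92 µM, single dose; schedule: 45 min + 60 min at 25 °C; signal: FP readout, ex 525 nm / em 598 nm; read-out: normalized percent inhibition of probe labeling; repeats: single replicate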
TCR CD3 inh: blocks the human TCR-CD3 interaction. TAMRA-labeled TCR probe fluorescence, biochemical. inhibition, % at 9.4 µM. actives 0.37% (n = 360,000). AID 651800; in the data active means inhibition above about 19%;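 further: recombinant mutant TCR 2C K166C tagged with TAMRA read by polarization; 0% = receptor in buffer alone and 100% = receptor with positive control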
HTRA1 inh: blocks human HTRA1 serine peptidase; inhibition, % at 5.96 µM; recombinant HTRA1, FP-rhodamine activity-based probe, fluorescence polarization; actives 0.5% (n = 340,000); AID 504803; Q92743; in the data active means inhibition above about 36%;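 further: 0% = enzyme with DMSO and 100% = wells lacking enzyme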
ARNT-TACC3 inh: ARNT/TACC3 interaction disruption | actives 0.66% (n = 390,000) | AlphaScreen His-ARNT PAS-B/GST-TACC3 binding, luminescence; TACC3 fragment carries E629A point mutation | inhibition, % at 9.99 µM | Q9Y6A5;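 active means mean inhibition of replicates at least 50% and at least half of replicates each reaching 50%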;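 further: 0% = complete ARNT plus TACC3 wells and 100% = ARNT alone without TACC3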
* marks the source's active call; other numbers are inactive results; . = no result given; + = active, no number. Shown are actives, neighbours in structure and some others; about 1.8% of the full set was active somewhere.

SMILES	SIAE primary	mABHD4 FP	TCR CD3 inh	HTRA1 inh	ARNT-TACC3 inh
C[C@H](CO)N1C[C@H](C)[C@H](CN(C)C(=O)Nc2ccc(F)cc2)OCCCC[C@H](C)Oc2ccc(NS(=O)(=O)c3ccccc3)cc2C1=O	.	.	.	.	-13
O=C(Cc1ccccn1)NCC[C@@H]1CC[C@@H](NC(=O)Nc2ccc(Cl)cc2)[C@H](CO)O1	.	.	.	.	0
CN1CCN(c2ccc(-c3cc(NC=O)c4ncc(-c5ccc(F)c(Cl)c5)n4c3)cc2)CC1	18*	8	-10	.	.
O=C(NNC(=S)Nc1cccc2ccccc12)c1cccc(Br)c1	4	4	2	-6	29*
C[C@@H]1CCCCO[C@@H](CN(C)Cc2ccc(C(F)(F)F)cc2)[C@H](C)CN([C@@H](C)CO)C(=O)c2cc(NC(=O)c3ccccc3)ccc2O1	.	.	.	.	-4
Cc1ccc(C(C[N+](=O)[O-])c2c(C)[nH]n(-c3ccccc3)c2=O)cc1 (stereo unspecified)	5	2	-1	4	51*
CC(=O)NC(c1cccs1)c1cc(F)c2cccnc2c1O (stereo unspecified)	7	9	10	35	56*
C[C@H]1CCCCO[C@@H](CN(C)S(=O)(=O)c2ccc(F)cc2)[C@@H](C)CN([C@@H](C)CO)C(=O)c2cc(NC(=O)Nc3ccccc3)ccc2O1	.	.	.	.	-12
COc1ccc(CN(C)C[C@@H]2OCCCC[C@@H](C)Oc3ccc(NS(=O)(=O)c4cccs4)cc3C(=O)N([C@@H](C)CO)C[C@H]2C)cc1	.	.	.	.	5
Oc1ccc(CN2CCN(c3ccccc3)CC2)c2cccnc12	.	.	.	29	14
COC(=O)/C=C/c1ccc2c(c1)OCO2	-5	-1	5	1	-7
CCc1ccc(S(=O)(=O)/N=C2\C=C(NS(=O)(=O)c3ccccc3)C(=O)c3ccccc32)cc1	-2	28	-12	7	19
C[C@@H]1CN([C@@H](C)CO)S(=O)(=O)c2ccc(C3=CCCC3)cc2O[C@@H]1CN(C)C(=O)C1CCCCC1	.	.	.	.	-4
CCC(C)(C)NC(=O)Cc1ccc(F)cc1	5	-5	7	.	2
OCc1ccc(O)c2ncccc12	15	8	5	22	71*
O=C(NCc1ccccn1)C(=O)N/N=C/c1ccccc1O	0	-10	-3	-1	64*
O=S(=O)(N[C@H]1CC[C@H](CCn2cc(-c3cccnc3)nn2)O[C@@H]1CO)c1ccccc1	.	.	.	.	0
c1ccc(CCNc2nc(-c3ccccn3)nc3ccccc23)cc1	-7	3	3	7	64*
CO[C@@H]1CN(C)C(=O)c2cc(NC(=O)Nc3c(C)noc3C)ccc2OC[C@H](C)N(CC2CC2)C[C@@H]1C	.	.	.	.	5
CCN=C1SC(C(=O)Nc2cc(Cl)cc(Cl)c2)CC(=O)N1CC (stereo unspecified)	-4	1	-4	1	+
CO[C@H]1CN(C)C(=O)c2ccc(NC(=O)c3cccc(Oc4ccccc4)c3)cc2OC[C@@H](C)NC[C@@H]1C	.	.	.	.	1
Cc1[nH][nH]c(=O)c1C(c1cc(Br)ccc1O)c1c(C)[nH][nH]c1=O	6	8	0	2	+
COc1ccc(-c2cnc3c(c2)C(=O)N([C@H](C)CO)C[C@H](C)[C@H](CN(C)C(=O)CN(C)C)O3)cc1	.	.	.	.	3
COc1ccc(NC(=O)CSc2nc3c(c(=O)n2C)SCC3)cc1OC	1	-3	-4	3	4
COc1cccc2cc(C(=O)N3CC(C)OC(C)C3)c(=O)oc12 (stereo unspecified)	-5	-5	-15	1	11
SMILES	SIAE primary	mABHD4 FP	TCR CD3 inh	HTRA1 inh	ARNT-TACC3 inh
C[C@H](CO)N1C[C@H](C)[C@H](CN(C)S(=O)(=O)c2cn(C)cn2)Oc2c(NC(=O)c3nc4ccccc4s3)cccc2C1=O	.	.	.	.	1
CCCCC(CCC(=O)Nc1cccc([N+](=O)[O-])c1)C(=O)O (stereo unspecified)	-1	10	2	8	5
COc1ccc(-c2cc(-c3nc4ccccn4c3NCc3ccccc3)ccc2OC)cc1	21*	17	5	-2	11
COCC(=O)Nc1c(C(=O)Nc2ccc3c(c2)OCO3)oc2ccccc12	0	5	9	2	-1
COc1ccc(-c2cc(=O)n(-c3nc4ccccc4[nH]3)[nH]2)cc1	-2	3	3	15	47*
CC(C)c1ccc(S(=O)(=O)/N=C2\C=C(NS(=O)(=O)c3ccccc3)C(=O)c3ccccc32)cc1	8	51*	-4	9	47*
COc1cc([N+](=O)[O-])cc(/C=N/NC(=O)Cn2cncn2)c1O	2	1	-10	-1	61*
O=C(C[C@H]1CC[C@@H]2[C@H](COC[C@H](O)CN2Cc2cccc(F)c2)O1)NCc1ccncc1	.	.	.	.	-2
CC(=NNC(=S)N1CC2CCC(CC2)C1)c1cnccn1	0	9	1	13	51*
COC1=C(N)C(=O)c2nc(C)ccc2C1=O	-3	8	-1	10	30*
O=C1NCCN(CC2CCN(CCc3ccccc3)CC2)C1=O	12	8	-8	4	.
NC(=O)CNC(=O)c1cccc(Cl)c1	-1	4	1	2	+
Cc1c(C(=O)OCC(C)C)[nH]c2c1C(=O)CC(c1ccco1)C2 (stereo unspecified)	-3	23	0	-17	2
COc1cccc(/C=N/NC(=O)C(=O)NCc2ccco2)c1O	1	1	-3	5	60*
O=C(COc1ccc(F)cc1Cl)Nc1nc(-c2ccccn2)cs1	1	-1	1	11	48*
COc1ccc(CN2CCN(c3ncnc4scc(-c5ccc(F)cc5)c34)CC2)cc1	1	-6	9	-26	48*
CC(=O)N1C[C@H]2[C@@H](c3ccccc31)[C@@H](CO)N2S(=O)(=O)c1ccccc1	.	.	.	.	14
COc1ccccc1CNc1nc(=S)[nH]c2cc(OC)c(OC)cc12	9	-8	2	-8	53*
CCN1CCN(c2nc(-c3ccccn3)nc3ccccc23)CC1	-6	7	-2	25	46*
